Results: ChEMBL document CHEMBL1811814, “Synthesis and evaluation of indole, pyrazole, chromone and pyrimidine based conjugates for tumor growth inhibitory activities--development of highly efficacious cytotoxic agents” (Eur J Med Chem, 2010)

Assays:
Assay type in all cases: functional
Parameters in all cases: scale not given: the % may be the effect or the level left
TK-10 = experiment: Growth inhibition of human TK10 cells assessed tumor cell growth at 10^-5 M
Outline: (§1)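 Single-dose screen at 10^-5 M across the 60 human tumor cell line panel, run to NCI standards. The value is the percent growth of each cell line in the presence of compound. Compounds active at this dose moved on to five-concentration testing (10^-4 to 10^-8 M).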

SN12C = experiment: Growth inhibition of human SN12C cells assessed tumor cell growth at 10^-5 M
Outline: (§2)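 NCI 60-human-tumor-cell-line panel screen. Each compound was tested at a single concentration of 10^-5 M, and percent growth of tumor cells was recorded for each cell line. Growth inhibition was expressed from these percent-growth values.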

CCRF-CEM = experiment: Growth inhibition of human CCRF-CEM cells assessed tumor cell growth at 10^-5 M; outline: as §2
HOP-92 = experiment: Growth inhibition of human HOP92 cells assessed tumor cell growth at 10^-5 M; outline: as §2
OVCAR-5 = experiment: Growth inhibition of human OVCAR5 cells assessed tumor cell growth at 10^-5 M; outline: as §2
MOLT-4 = experiment: Growth inhibition of human MOLT4 cells assessed tumor cell growth at 10^-5 M; outline: as §2
[1] = Growth inhibition of human […] cells assessed tumor cell growth at 10^-5 M; outline: as §2
SK-OV-3 = experiment: Growth inhibition of human SKOV3 cells assessed tumor cell growth at 10^-5 M; outline: as §2
SK-MEL-5 = experiment: Growth inhibition of human SK-MEL-5 cells assessed tumor cell growth at 10^-5 M; outline: as §2
MDA-MB-231 = experiment: Growth inhibition of human MDA-MB-231 cells assessed tumor cell growth at 10^-5 M; outline: as §2
RXF 393 = experiment: Growth inhibition of human RXF393 cells assessed tumor cell growth at 10^-5 M; outline: as §2
NCI-H460 = experiment: Growth inhibition of human NCI-H460 cells assessed tumor cell growth at 10^-5 M; outline: as §2
SK-MEL-2 = experiment: Growth inhibition of human SK-MEL-2 cells assessed tumor cell growth at 10^-5 M; outline: as §2
A549 = experiment: Growth inhibition of human A549 cells assessed tumor cell growth at 10^-5 M; outline: as §2
U-251 = experiment: Growth inhibition of human U251 cells assessed tumor cell growth at 10^-5 M; outline: as §1
OVCAR-8 = experiment: Growth inhibition of human OVCAR8 cells assessed tumor cell growth at 10^-5 M; outline: as §2
HCT-116 = experiment: Growth inhibition of human HCT116 cells assessed tumor cell growth at 10^-5 M; outline: as §2
HCC 2998 = experiment: Growth inhibition of human HCC2998 cells assessed tumor cell growth at 10^-5 M; outline: as §2
UACC-257 = experiment: Growth inhibition of human UACC257 cells assessed tumor cell growth at 10^-5 M; outline: as §1
HT-29 = experiment: Growth inhibition of human HT-29 cells assessed tumor cell growth at 10^-5 M; outline: as §2
KM12 = experiment: Growth inhibition of human KM12 cells assessed tumor cell growth at 10^-5 M; outline: as §2
NCI-H226 = experiment: Growth inhibition of human NCI-H226 cells assessed tumor cell growth at 10^-5 M; outline: as §2
UO-31 = experiment: Growth inhibition of human UO31 cells assessed tumor cell growth at 10^-5 M; outline: as §1
MDA-MB-468 = experiment: Growth inhibition of human MDA-MB-468 cells assessed tumor cell growth at 10^-5 M; outline: as §2
LOX IMVI = experiment: Growth inhibition of human LOXIMVI cells assessed tumor cell growth at 10^-5 M; outline: as §2
MDA-MB-435 = experiment: Growth inhibition of human MDA-MB-435 cells assessed tumor cell growth at 10^-5 M; outline: as §2
HOP-62 = experiment: Growth inhibition of human HOP62 cells assessed tumor cell growth at 10^-5 M; outline: as §2
NCI/ADR-RES = experiment: Growth inhibition of human NCI/ADR-RES cells assessed tumor cell growth at 10^-5 M; outline: as §2
BT-549 = experiment: Growth inhibition of human BT549 cells assessed tumor cell growth at 10^-5 M; outline: as §2
UACC-62 = experiment: Growth inhibition of human UACC62 cells assessed tumor cell growth at 10^-5 M; outline: as §1
NCI-H322M = experiment: Growth inhibition of human NCI-H322M cells assessed tumor cell growth at 10^-5 M; outline: as §2
NCI-H522 = experiment: Growth inhibition of human NCI-H522 cells assessed tumor cell growth at 10^-5 M; outline: as §2
CAKI-1 = experiment: Growth inhibition of human Caki1 cells assessed tumor cell growth at 10^-5 M; outline: as §2
SF-539 = experiment: Growth inhibition of human SF539 cells assessed tumor cell growth at 10^-5 M; outline: as §2
K562 = experiment: Growth inhibition of human K562 cells assessed tumor cell growth at 10^-5 M; outline: as §2
[2] = Growth inhibition of human Hs 578T cells assessed tumor cell growth at 10^-5 M; outline: as §2
NCI-H23 = experiment: Growth inhibition of human NCI-H23 cells assessed tumor cell growth at 10^-5 M; outline: as §2
Malme-3M = experiment: Growth inhibition of human MALME-3M cells assessed tumor cell growth at 10^-5 M; outline: as §2
A498 = experiment: Growth inhibition of human A498 cells assessed tumor cell growth at 10^-5 M; outline: as §2
HL-60(TB) = experiment: Growth inhibition of human HL-60(TB) cells assessed tumor cell growth at 10^-5 M
Outline: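 HL-60(TB), part of the 60-line panel, tested at a single concentration of 10^-5 M. The read-out is percent tumor cell growth relative to untreated growth.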

DU-145 = experiment: Growth inhibition of human DU145 cells assessed tumor cell growth at 10^-5 M; outline: as §2
SNB-19 = experiment: Growth inhibition of human SNB19 cells assessed tumor cell growth at 10^-5 M; outline: as §1
T47D = experiment: Growth inhibition of human T47D cells assessed tumor cell growth at 10^-5 M; outline: as §1
IGROV-1 = experiment: Growth inhibition of human IGROV1 cells assessed tumor cell growth at 10^-5 M; outline: as §2
PC-3 = experiment: Growth inhibition of human PC3 cells assessed tumor cell growth at 10^-5 M; outline: as §2
SW-620 = experiment: Growth inhibition of human SW620 cells assessed tumor cell growth at 10^-5 M; outline: as §1
M14 = experiment: Growth inhibition of human M14 cells assessed tumor cell growth at 10^-5 M; outline: as §2
SF-268 = experiment: Growth inhibition of human SF268 cells assessed tumor cell growth at 10^-5 M; outline: as §2
786-0 = experiment: Growth inhibition of human 786-0 cells assessed tumor cell growth at 10^-5 M; outline: as §2
ACHN = experiment: Growth inhibition of human ACHN cells assessed tumor cell growth at 10^-5 M; outline: as §2
COLO 205 = experiment: Growth inhibition of human COLO205 cells assessed tumor cell growth at 10^-5 M; outline: as §2
HCT-15 = experiment: Growth inhibition of human HCT15 cells assessed tumor cell growth at 10^-5 M; outline: as §2
OVCAR-3 = experiment: Growth inhibition of human OVCAR3 cells assessed tumor cell growth at 10^-5 M; outline: as §2

For C#CCN1C(=O)/C(=C\c2cn(CC#C)c3ccccc23)c2ccccc21, the Activity (TK-10) was 112%, the Activity (SN12C) was 89.2% and the Activity (CCRF-CEM) was 86%. It also gave an Activity (HOP-92) of 75.1%, an Activity (OVCAR-5) of 101% and an Activity (MOLT-4) of 87.3%. The Activity [1] was 90.9%, the Activity (SK-OV-3) was 97.8% and the Activity (SK-MEL-5) was 91%. The Activity (MDA-MB-231) was 82.7%, the Activity (RXF 393) was 126% and the Activity (NCI-H460) was 98.6%. It also gave an Activity (SK-MEL-2) of 99.8%, an Activity (A549) of 98.9% and an Activity (U-251) of 98.4%. For the same molecule, the Activity (OVCAR-8) was 95.6%, the Activity (HCT-116) was 97.4% and the Activity (HCC 2998) was 107%. For the same molecule, the Activity (UACC-257) was 97.8%, the Activity (HT-29) was 101% and the Activity (KM12) was 101%. For the same molecule, the Activity (NCI-H226) was 86.5%, the Activity (UO-31) was 74.9% and the Activity (MDA-MB-468) was 133%. For the same molecule, the Activity (LOX IMVI) was 103%, the Activity (MDA-MB-435) was 114% and the Activity (HOP-62) was 102%. The Activity (NCI/ADR-RES) was 106%, the Activity (BT-549) was 96.7% and the Activity (UACC-62) was 78.4%. For the same molecule, the Activity (NCI-H322M) was 110%, the Activity (NCI-H522) was 96.6% and the Activity (CAKI-1) was 120%. The Activity (SF-539) was 91.5%, the Activity (K562) was 87.4% and the Activity [2] was 105%. The Activity (NCI-H23) was 92%, the Activity (Malme-3M) was 161% and the Activity (A498) was 101%. The Activity (HL-60(TB)) was 101.9%, the Activity (DU-145) was 109% and the Activity (SNB-19) was 96.7%. The Activity (T47D) was 96.4%, the Activity (IGROV-1) was 91.2% and the Activity (PC-3) was 80%. It also gave an Activity (SW-620) of 102%, an Activity (M14) of 98.6% and an Activity (SF-268) of 95.6%. For the same molecule, the Activity (786-0) was 109%, the Activity (ACHN) was 92.7% and the Activity (COLO 205) was 77.9%. For the same molecule, the Activity (HCT-15) was 104% and the Activity (OVCAR-3) was 102%.
